Measured values published in ChEMBL document CHEMBL1144559, “4-Pyridone derivatives as new inhibitors of bacterial enoyl-ACP reductase FabI” (Bioorg Med Chem, 2007).
Values after ≈ are worked out from the molar mass of the structure shown.

Columns and labels:
[1] = Inhibition of Escherichia coli DH5-alpha His tagged Fab1; set-up: species or system DH5alpha
Summary of the method: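 His-tagged E. coli FabI was expressed in E. coli TOP10 (0.2% arabinose induction), purified on Ni–NTA and eluted with 250 mM imidazole. NADH consumption was read at 340 nm for 10 min at room temperature. IC50 is the concentration giving 50% reduction of absorption.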

Staphylococcus aureus = test: Antimicrobial activity against Staphylococcus aureus ATCC 29213; assay type: functional
Summary of the method: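 Agar dilution on Mueller–Hinton agar with 5% horse blood, twofold serial compound dilutions. About 10^4 CFU per spot inoculated. Plates incubated at 35 °C for 20 h. MIC taken as the lowest concentration preventing visible growth.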

Compound	IC50 [1] [µM]	MIC (Staphylococcus aureus) [µg/mL]
CCCCc1c(C)n(Cc2ccccc2)ccc1=O	61	> 128
Cc1c(Cc2c(Cl)cccc2Cl)c(=O)ccn1Cc1ccc(C(=O)O)cc1	22	> 128
Cc1c(/C=C/c2ccccn2)c(=O)ccn1Cc1ccccc1	> 100	–
Cc1c(Cc2c(Cl)cccc2Cl)c(=O)ccn1CCCCC(=O)O	110	–
Cc1c(Cc2c(Cl)cccc2Cl)c(=O)ccn1CC(C)(C)SCc1cccc(C(F)(F)F)c1	1.9	64 (≈ 124 µM)
CCCCc1cc(=O)c(Cc2c(Cl)cccc2Cl)c(C)[nH]1	0.38	8 (≈ 24.7 µM)
C=Cc1c(C)n(Cc2ccccc2)ccc1=O	> 100	–
Cc1c(Cc2c(Cl)cccc2Cl)c(=O)ccn1Cc1ccc(C(N)=O)cc1	2.5	32 (≈ 79.7 µM)
Cc1c(Cc2c(Cl)cccc2Cl)c(=O)ccn1Cc1ccco1	0.47	2 (≈ 5.74 µM)
Cc1c(Cc2c(Cl)cccc2Cl)c(=O)ccn1CC1CCCCC1	0.22	0.25 (≈ 0.686 µM)
Cc1c(Cc2c(Cl)cc(Cl)cc2Cl)c(=O)ccn1Cc1ccccc1	1.5	8 (≈ 20.4 µM)
Cc1c(Cc2c(Cl)cccc2Cl)c(=O)ccn1C	11	> 128
Cc1c(Cc2c(Cl)cccc2Cl)c(=O)ccn1CCCCCO	1.8	8 (≈ 22.6 µM)
CCCCn1ccc(=O)c(Cc2c(Cl)cccc2Cl)c1C	0.31	2 (≈ 6.17 µM)
COC(=O)c1ccc(Cn2ccc(=O)c(Cc3c(Cl)cccc3Cl)c2C)cc1	0.3	> 128
Cc1c(Cc2ccc(Cl)cc2Cl)c(=O)ccn1Cc1ccccc1	2	32 (≈ 89.3 µM)
Cc1c(Cc2ccccc2)c(=O)ccn1Cc1ccccc1	20	64 (≈ 221 µM)

Compound	IC50 [1] [µM]	MIC (Staphylococcus aureus) [µg/mL]
CCCCc1c(Cc2c(Cl)cccc2Cl)c(=O)ccn1Cc1ccccc1	4.5	32 (≈ 79.9 µM)
Cc1c(Cc2c(Cl)cccc2Cl)c(=O)ccn1Cc1ccccc1	0.3	0.5 (≈ 1.4 µM)
Cc1c(CC2CCCCC2)c(=O)ccn1Cc1ccccc1	0.4	32 (≈ 108 µM)
Cc1[nH]c(CC2CCCCC2)cc(=O)c1Cc1c(Cl)cccc1Cl	0.29	2 (≈ 5.49 µM)
CCCCCCCCCCn1ccc(=O)c(Cc2c(Cl)cccc2Cl)c1C	0.22	32 (≈ 78.4 µM)
Cc1c(Cc2c(Cl)cccc2Cl)c(=O)ccn1Cc1ccc([N+](=O)[O-])cc1	1.8	16 (≈ 39.7 µM)
Cc1c(-c2ccccc2)c(=O)ccn1Cc1ccccc1	2.9	–
CCc1c(Cc2c(Cl)cccc2Cl)c(=O)ccn1Cc1ccccc1	0.78	8 (≈ 21.5 µM)
Cc1cccc(C)c1Cc1c(C)n(Cc2ccccc2)ccc1=O	4.3	16 (≈ 50.4 µM)
Cc1[nH]ccc(=O)c1Cc1c(Cl)cccc1Cl	120	> 64
Cc1c(Cc2c(F)cccc2Cl)c(=O)ccn1Cc1ccccc1	0.39	2 (≈ 5.85 µM)
Cc1c(CCc2ccccn2)c(=O)ccn1Cc1ccccc1	> 100	–
Oc1cc(Cl)ccc1Oc1ccc(Cl)cc1Cl [TRICLOSAN]	0.51	0.125 (≈ 0.432 µM)
Cc1c(Cc2c(F)cccc2F)c(=O)ccn1Cc1ccccc1	2.7	4 (≈ 12.3 µM)
Cc1c(Cc2c(Cl)cccc2Cl)c(=O)ccn1Cc1c(Cl)cccc1Cl	8.4	32 (≈ 74.9 µM)
Cc1c(Cc2ccccc2Cl)c(=O)ccn1Cc1ccccc1	4.2	64 (≈ 198 µM)
Cc1c(Cc2c(Cl)cccc2Cl)c(=O)ccn1Cc1ccc(N)cc1	0.29	1 (≈ 2.68 µM)
